From paper PMC5992617 (ACS chemical biology, 2017) come the findings set out here.

Read-outs that look alike come from different tables or passages of the source. Where no end group is shown, it is not given here. FAM = fluorescein amidite

Test [1] has as its system Rev1^−/− mouse embryonic fibroblasts (MEFs). As to the kind of experiment: Clonogenic survival assay in Rev1−/− MEFs with cisplatin. Format: cell-based. Conditions: cisplatin 0.6 μM alone. The gist of the method: (§1)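 Wild-type or Rev1⁻/⁻ mouse embryonic fibroblasts in DMEM with 10% FBS and 1% penicillin/streptomycin at 37°C, 5% CO₂. Seeded at 600 cells/well and left overnight. […] Colonies of ≥40 cells Coomassie-counted and expressed relative to DMSO controls. Two experiments, each in triplicate.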

Test [2] deals with HT1080 cells. As to the kind of experiment: Clonogenic survival assay in HT1080 cells with cisplatin. Format: cell-based, human. Conditions: cisplatin 0.6 μM, 4 or 5 1.5 μM, alone. The gist of the method:
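HT1080 cells in RPMI 1640 with 10% FBS and 1% penicillin/streptomycin at 37°C, 5% CO₂. Seeded at 600 cells/well in 6-well plates and left overnight. […] Fixed in methanol/acetic acid and Coomassie-stained. Colonies of ≥40 cells counted relative to DMSO controls; Student t-test.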

The subject of test [3] is HPRT gene mutation frequency in HT1080 cells. The test is described as follows: HPRT mutagenesis assay in HT1080 cells. It is filed as cell-based, human. The following applies: cisplatin alone 0.6 μM.
In test [4] the test system is wild-type (WT) mouse embryonic fibroblasts (MEFs). The test is described as follows: Clonogenic survival assay in WT MEFs with cisplatin. Format: cell-based. The following applies: cisplatin 0.6 μM, 4 or 5 1.5 μM, alone. The essentials:
as §1

The target in test [5] is T1, C-terminal domain from human Rev1 (Rev1-CT) (human, UniProt Q9UBZ9 1158-1251).
T1 sequence (looked up): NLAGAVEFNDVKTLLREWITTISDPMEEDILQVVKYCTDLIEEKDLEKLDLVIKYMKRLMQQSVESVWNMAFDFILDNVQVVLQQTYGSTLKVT
As to the kind of experiment: fluorescence polarisation.

Test [6] concerns the target T1, C-terminal domain from human Rev1 …. As to the kind of experiment: fluorescence polarisation. The source holds these as a separate data set.
Test [7] shares this target. The test is described as follows: SEC.

With `N.N.[Cl][Pt][Cl]` [cisplatin], the “Sensitivity of Rev1−/− MEFs to cisplatin compared with WT MEFs” value in test [1] was “significantly more sensitive”. For the same molecule, in test [2], the “Colony formation of HT1080 cells, single agent” value is listed as “minimal effect on colony formation”. For the same molecule, the “Increase in HPRT mutations compared to non-treated cells” value in test [3] was “approximately 1.9 fold”. In addition, in test [4], the “Clonogenic growth of WT MEFs, single agent” value is reported as “minimal effect on clonogenic growth”.

B1: unlabeled Polκ-RIR (peptide, UniProt Q9UBT6 560-575, looked up)
peptide: EMSHKKSFFDKKRSER
For B1, the IC50 in test [5] was 6.6 ± 0.1 µM; in test [6], 7.3 ± 1.4 µM.

B2: human Polκ-RIR peptide (residues 560-575) modified with an N-terminal fluorescein amidite label (FAM-Polκ-RIR) (peptide, UniProt Q9UBT6 560-575, looked up)
peptide: {FAM}-EMSHKKSFFDKKRSER
In the case of B2, the binding result in test [7] is given as “binds”.
